# 14-3-3 Bad PPI: disrupts binding of bovine 14-3-3 zeta to phospho-Bad peptide | AID 781 | TR-FRET 14-3-3zeta/Dy647-pBad peptide displacement, 1 h | inhibition, % at 21.7 µM | 220,000 tested, 0.71% active;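 active = inhibition above about 70%, limit read from the data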
# Hck-Nef inh: human Hck-Nef kinase inhibition. Recombinant Hck-YEEI plus Nef, Z-Lyte FRET kinase assay. 220,000 tested, 0.68% active. P08631. inhibition, % at 20 µM;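 active = Hck-Nef kinase inhibition above about 50%, limit read from the data; inactive = inhibition below that limit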
# Calb biofilm kill: mixture kills Candida albicans biofilm cells | AID 1242 | 120,000 tested, 0.02% active | C. albicans biofilm persisters + clotrimazole, fluorescence viability; primary screen in compound mixtures of four per well | inhibition, % at 7.6 µM;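 active = inhibition above 30.3% in the primary screen of four-compound pools, then above 30% when the compound was retested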;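 note: compounds exposed to preformed 24 h biofilms for 48 h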
#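 Probe or stimulus – Clotrimazole 50 µg/mL co-treatment · System – C. albicans biofilms · Schedule – 24 h biofilm formation, then 48 h compound exposure, 37 °C · Evaluation – percent inhibition of biofilm viability · Technique – 2-h Alamar Blue fluorescence, 535/590 nm excitation/emission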
# p97 inhibitor: inhibitors of human p97 ATPase | P55072 | recombinant p97 ATPase, Kinase-Glo ATP luminescence, 3 h | inhibition, % at 8 µM | 220,000 tested, 0.42% active | AID 1481; in the data active = inhibition above about 15%
# Target sequence (P55072 whole entry, looked up): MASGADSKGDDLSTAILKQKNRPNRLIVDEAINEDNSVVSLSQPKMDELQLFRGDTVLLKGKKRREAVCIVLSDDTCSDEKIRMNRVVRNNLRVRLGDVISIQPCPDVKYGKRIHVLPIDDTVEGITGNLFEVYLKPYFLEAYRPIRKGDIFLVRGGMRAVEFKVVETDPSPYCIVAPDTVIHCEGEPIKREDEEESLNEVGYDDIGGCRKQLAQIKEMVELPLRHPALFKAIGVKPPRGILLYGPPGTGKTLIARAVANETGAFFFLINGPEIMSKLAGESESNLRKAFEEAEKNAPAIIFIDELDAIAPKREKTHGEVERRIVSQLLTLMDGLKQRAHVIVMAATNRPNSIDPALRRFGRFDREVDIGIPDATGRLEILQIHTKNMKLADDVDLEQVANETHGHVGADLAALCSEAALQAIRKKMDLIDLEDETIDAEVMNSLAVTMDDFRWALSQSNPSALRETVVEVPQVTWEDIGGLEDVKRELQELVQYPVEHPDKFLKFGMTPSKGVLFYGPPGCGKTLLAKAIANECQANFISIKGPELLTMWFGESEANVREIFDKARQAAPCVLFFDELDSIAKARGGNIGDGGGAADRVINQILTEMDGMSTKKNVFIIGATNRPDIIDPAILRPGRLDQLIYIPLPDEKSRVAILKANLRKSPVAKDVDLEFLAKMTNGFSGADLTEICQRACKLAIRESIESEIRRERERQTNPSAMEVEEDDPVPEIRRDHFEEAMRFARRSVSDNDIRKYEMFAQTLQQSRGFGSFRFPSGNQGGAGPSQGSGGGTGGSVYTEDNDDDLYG
# eIF4E 4G PPI: inhibitors of eIF4E and eIF4G interaction in translation initiation; P63073+Q04637; TR-FRET eIF4E-eIF4GI(517-606) binding, 2 h; inhibition, % at 21.7 µM; 220,000 tested, 0.37% active; AID 782;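 active = inhibition above about 30%, limit read from the data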
# PERK inhibitor: blocks human PERK kinase; AID 1416; 220,000 tested, 0.17% active; inhibition, % at 5.6 µM; Q9NZJ5; CHO PERK-DD fusion, SEAP luminescence translation reporter;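 active = inhibition above the mean inhibition of all tested compounds plus 3 SD, set separately per screening campaign, cut at about 2.9% in these data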;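 note: PERK kinase domain activated by AP20187 dimerizer at 100 nM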
# Hits are given with their value; . = inactive; / = not tested or not shown; + = active, no number; ! = not active in a repeat; [ ] = remark or other dose. Shown are actives, neighbours in structure and some others; about 2.2% of the full set was active somewhere.
SMILES,14-3-3 Bad PPI,Hck-Nef inh,Calb biofilm kill,p97 inhibitor,eIF4E 4G PPI,PERK inhibitor
S=C(Nc1cccc(Cl)c1Cl)N1CCC2(CC1)OCCO2,.,.,.,.,91.0,.
N#C/C(=C\Nc1ccc2cn[nH]c2c1)c1nc(-c2ccc(Cl)cc2)cs1,91,.,.,.,.,.
CC(CCCC(C)(C)O)NC(=O)c1ccc(OC2CCN(C(=O)C3CC3)CC2)cc1 (stereo not drawn),.,.,.,.,.,.
CO/N=C\CC(=O)Nc1ccc(Cl)cc1Cl,.,.,.,.,.,.
CCCCC#Cc1cncc(C(=O)N/N=C/c2ccccc2)c1,.,.,.,.,.,.
CC(O)CNCCNCc1c(OCc2ccccc2)ccc2ccccc12 (stereo not drawn),77,.,/,.,.,.
CCn1c2ccccc2c(=O)c2ccccc21,.,141.8,.,.,.,.
CCCCCCCCCCC[C@@H](C[C@@H]1OC(=O)[C@H]1CCCCCC)OC(=O)[C@H](CC(C)C)NC=O,.,/,/,.,.,.
CCCc1nc2ccccc2c(C(=O)OC(C)C(=O)NCc2ccc3c(c2)OCO3)c1CC (stereo not drawn),.,.,.,.,.,.
Cn1c(=O)c(C(=O)COC(=O)c2cc(-c3ccco3)nc3ccccc23)c(N)n(CC2CC2)c1=O,.,50.7,.,.,.,.
O=C(NCc1csc2ccccc12)Nc1cc(Cl)cc(Cl)c1,.,.,.,.,.,.
COc1ccc(CN2CCN(S(=O)(=O)c3ccc(F)cc3)CC2)c(OC)c1OC,76.6,.,/,.,.,.
COC(=O)c1sccc1NC(=O)CC1C(=O)NCCN1C(=O)Nc1cc(Cl)ccc1OC (stereo not drawn),.,.,.,.,.,.
C/C(=N/NC(=O)Cc1cccn1C)c1ccccc1,.,.,/,.,.,.
CCOCCCNC(=O)CN1CCN(c2ccc(F)cc2)CC1,74,.,/,.,.,.
Cc1ccc(CNC(=O)CN(C)S(=O)(=O)c2cccs2)cc1,85.7,.,.,.,.,.
Clc1ccc(-c2csc(N/N=C\c3cccnc3)n2)cc1,76,.,.,.,.,.
O=C(CN1CCOCC1)Nc1c2c(nc3ccccc13)N(Cc1ccccc1)CC2,77,.,/,.,.,.
CCOC(=O)c1cc2c(ccn2-c2ccc(F)cc2)n1CC(=O)NC(C)(C)C,.,.,.,.,.,.
CCOC(=O)c1c(CN2CCOCC2)oc2ccc(OC)cc12,78.9,.,/,.,.,.
COc1ccc(-n2cccc2/C=C2\C(=N)N3N=C(C(C)C)SC3=NC2=O)cc1,.,.,.,.,.,.
Nc1c2ccccc2nc2ccccc12,.,92.6,.,.,.,.
CC(C)c1cc(C(=O)Nc2cccc(Cl)c2)no1,.,.,/,.,63.1[fluorescence artefact?],.
Cc1cc(NC(=O)CCN2C(=O)C3C4C=CC(C4)C3C2=O)ccc1Br (stereo not drawn),.,.,.,.,.,.
COc1ccc(CN2CCOCC2)cc1,74.0,.,/,.,.,.
SMILES,14-3-3 Bad PPI,Hck-Nef inh,Calb biofilm kill,p97 inhibitor,eIF4E 4G PPI,PERK inhibitor
CC(C)=CC(=O)OCC(=O)Nc1ccc(SC(F)F)cc1,.,.,.,.,.,.
CCN(CC)CC(=O)Nc1c(C)cccc1C,.,.,.,20!,.,.
COc1ccc(/C=C2\SC(=S)N(C(Cc3ccccc3)C(=O)O)C2=O)cc1 (stereo not drawn),.,.,.,.,.,.
CC(C)CC(=O)N1CCC(N2CCN(c3ccccc3)CC2)CC1,.,.,/,.,50,.
CCNC(=O)c1cc2c(=O)n3cccc(C)c3nc2n(CCc2ccccc2)c1=N,.,97.7,/,.,.,.
CC(c1nccs1)N(C)C(=O)CCc1nnc(Cc2c[nH]c3ccccc23)o1 (stereo not drawn),.,.,.,.,.,.
COc1ccc(S(=O)(=O)N2CCN(Cc3ccccc3)CC2)cc1,.,.,/,.,.,.
O=C(c1ccccc1)N1CCN(C2CCCCCC2)CC1,72,.,/,.,.,.
COc1ccc(Nc2nc(N)nc(CCl)n2)cc1,.,.,.,.,.,.
O=C(Nc1ccc2[nH]ccc2c1)c1cccs1,.,.,.,.,32,.
CCN(CC)CC(=O)Nc1c(C)cc(C(C)(C)C)cc1C,.,.,/,.,.,.
Cc1ccc(-c2nc3cccnc3s2)cc1NC(=O)c1ccco1,/,.,/,.,/,.
N#Cc1cc2c(=O)n3ccccc3nc2n(-c2ccccc2Cl)c1=O,.,+,.,.,.,.
Cc1cccc(C)c1OCCOC(=O)c1n[nH]c2ccccc12,89.0,.,.,.,.,.
COc1ccc2sc(N3C(=O)CC(Cc4cccc(C)c4)C3=O)nc2c1 (stereo not drawn),88.1,.,/,.,.,.
Cn1c(=NC(=O)c2ccco2)sc2ccccc21,.,.,.,.,.,.
COC(=O)c1c(C)cc(OC(C)=O)c(C)c1OC(C)=O,.,.,/,.,33.4,.
Cc1ccc(-n2c(-c3ccccc3)c[n+]3c2CCC3)cc1,.,.,.,.,.,.
Oc1c(Cl)cc(Cl)cc1/C=C/c1ccc2cccc(O)c2n1,.,.,.,.,.,.
COc1cc(/C=C/c2ccc3cccc(OC)c3n2)c(OC(C)=O)c([N+](=O)[O-])c1,.,.,/,.,.,.
Cc1ccccc1Nc1nnc(SCC(=O)NC2CCCc3ccccc32)s1 (stereo not drawn),.,.,.,.,.,.
CCOC(=O)Cn1c(=NC(=O)c2sc3ccccc3c2Cl)sc2cc(S(N)(=O)=O)ccc21,79.2[fluorescence artefact?],.,.,.,.,.
CC1CCCC(C)N1C(=O)Nc1cccc(Cl)c1 (stereo not drawn),.,.,/,.,.,2.9
CCn1c(C)nc2cc(C(=O)NNC(=O)CCC3CCCCC3)ccc21,.,.,.,.,.,.
CCc1ccc(N(C(=O)c2csnn2)C(C(=O)NCc2ccccc2)c2ccco2)cc1 (stereo not drawn),95.1[fluorescence artefact?],.,/,.,.,.
SMILES,14-3-3 Bad PPI,Hck-Nef inh,Calb biofilm kill,p97 inhibitor,eIF4E 4G PPI,PERK inhibitor
CN(C)c1ccc(/C=C/c2ccc3c4ccccc4ccc3[n+]2-c2ccccc2)cc1,.,.,.,.,75,.
COc1ccc(-c2c(C)nn3c(N)c(C#N)cnc23)cc1OC,.,.,.,.,38,.
COCCn1nnnc1C(c1ccc(OC)cc1)N1CCN(c2ccccc2F)CC1 (stereo not drawn),.,.,/,.,.,.
CCOCCn1c(CN2CCN(C)CC2)nc2c1c(=O)n(C)c(=O)n2C,.,.,.,/,90,/
COc1cccc(/C=c2/s/c(=C(\C#N)C(=O)N3CCOCC3)n(-c3ccccc3)c2=O)c1,76.4[fluorescence artefact?],.,/,.,.,.
COc1ccc(C(=O)C(c2ccccc2)N2CCOCC2)cc1 (stereo not drawn),71.0,.,/,.,.,.
O=C(Nc1nc(-c2cc3ccccc3oc2=O)cs1)c1ccc(Br)o1,79.1[fluorescence artefact?],.,/,.,.,.
Cc1cc(Br)cn2ccnc12,.,.,/,.,.,3.0
O=C(Nc1ccc(O)c(-c2nc3ccccc3s2)c1)C1=COCCO1,.,.,.,.,.,.
Cc1cccn2c(=O)c3cc(C(=O)NCCN4CCOCC4)c(=N)n(CCc4ccccc4)c3nc12,.,61.3,/,.,.,.

# Compound activity: PubChem BioAssay, several laboratories
